For data set [1] the following is noted: cited from earlier work.
Data set [2] deals with H. influenzae clinical isolates (n = 11). The data set can be described thus: MIC50/MIC90 analysis, clinical isolates. Particulars: n = 11 clinical isolates. Format: cell-based, Haemophilus influenzae.
Data set [3] concerns S. aureus ATCC 13709 (Smith). The data set can be described thus: Mouse septicemia model, IV efficacy. The data set is classed as in vivo. Particulars: IV 1 h postchallenge, survival after 48 h.
The conditions of data set [4]: for Clobs / Vzobs: Sprague−Dawley rats, 1 mg/kg IV and 10 mg/kg PO, sterile water.
Data set [5] concerns S. aureus clinical isolates (n = 31). The data set can be described thus: MIC50/MIC90 analysis, clinical isolates. Particulars: n = 31 clinical isolates. Format: cell-based, Staphylococcus aureus.
Data set [6] relates to S. pneumoniae clinical isolates (n = 19). The data set can be described thus: MIC50/MIC90 analysis, clinical isolates. The data set is classed as cell-based, Streptococcus pneumoniae. Particulars: n = 19 clinical isolates.
The subject of data set [7] is E. coli S30 extract system (coupled transcription/translation). The data set is classed as biochemical. Particulars: relative to tetracycline.
In data set [8] the test system is panel of Gram-positive and Gram-negative bacteria. Put plainly: MIC, summary statements over the panel. Particulars: read-out: MICs for the tetracycline-susceptible strains. The data set is classed as cell-based. In short, it runs like this: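 Broth microdilution MIC in liquid medium following CLSI methods. Medium was cation-adjusted Mueller Hinton broth, prepared fresh and held at 4 °C before testing, with defibrinated horse blood added as appropriate. Runs were accepted when comparator antibiotics fell within recommended quality-control ranges for the appropriate ATCC quality-control strains.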

In data set [9] the test system is E. coli clinical isolates (n = 20). Put plainly: MIC50/MIC90 analysis, clinical isolates. The data set is classed as cell-based, Escherichia coli. Particulars: n = 20 clinical isolates.

Marks after values point to notes of the source that are not given here. Bounds are passed on as bounds.

Take `CN(C)[C@@H]1C(O)=C(C(N)=O)C(=O)[C@@]2(O)C(O)=C3C(=O)c4c(O)cccc4[C@@](C)(O)[C@H]3C[C@@H]12` [tetracycline]: the “oral bioavailability in humans” value in data set [1] is recorded as 50−70%.
`CN(C)c1ncc(O)c2c1C[C@H]1C[C@H]3[C@H](N(C)C)C(O)=C(C(N)=O)C(=O)[C@@]3(O)C(O)=C1C2=O.Cl.Cl` [20f, 6-Demethyl-6-deoxy-7-(dimethylamino)-8-azatetracycline Dihydrochloride]: the “MIC range H. influenzae” value in [2] was 0.063−4 μg/mL. Also, the “S. aureus PD50” value in [3] was <0.30 ^b mg/kg. In [4], this molecule yielded a Clobs of 15.3 mL/min/kg and a Vzobs of 4.177 L/kg. In data set [5], the “MIC range S. aureus” value was ≤0.016−32 μg/mL. In data set [6], the “MIC range S. pneumoniae” value is recorded as ≤0.016−8 μg/mL.
As for `CN(C)[C@@H]1C(O)=C(C(N)=O)C(=O)[C@@]2(O)C(O)=C3C(=O)c4c(O)c(N)nc(F)c4C[C@H]3C[C@@H]12.Cl.Cl` [20k, 9-Amino-6-demethyl-6-deoxy-7-fluoro-8-azatetracycline Dihydrochloride], in [7], the “fold more potent than tetracycline in transcription/translation assay” value is recorded as “about 2 fold”.
Same read-out and setting: then `CN(C)[C@@H]1C(O)=C(C(N)=O)C(=O)[C@@]2(O)C(O)=C3C(=O)c4c(O)c(N)nc(Cl)c4C[C@H]3C[C@@H]12` [20j, 9-Amino-7-chloro-6-demethyl-6-deoxy-8-azatetracycline], with “about 2 fold”.
As to `CN(C)[C@@H]1C(O)=C(C(N)=O)C(=O)[C@@]2(O)C(O)=C3C(=O)c4c(O)cncc4C[C@H]3C[C@@H]12.Cl.Cl` [20a, 6-Demethyl-6-deoxy-8-azatetracycline Dihydrochloride], the MIC in data set [8] was 0.25 to 1 µg/mL.
With `CN(C)c1cc(NC(=O)CNC(C)(C)C)c(O)c2c1C[C@H]1C[C@H]3[C@H](N(C)C)C(O)=C(C(N)=O)C(=O)[C@@]3(O)C(O)=C1C2=O` [tigecycline, reference compound], in data set [2], the “MIC range H. influenzae” value was 0.25−1 μg/mL. The “MIC range E. coli” value in [9] was 0.125−2 μg/mL. Further, in [4], the Clobs was determined as 15.5 mL/min/kg and the Vzobs came to 6.119 L/kg. Besides, the “MIC range S. aureus” value in [5] was ≤0.016−1 μg/mL.
As for `CN(C)CC(C)(C)CNc1nc(Cl)c2c(c1O)C(=O)C1=C(O)[C@]3(O)C(=O)C(C(N)=O)=C(O)[C@@H](N(C)C)[C@@H]3C[C@@H]1C2.Cl` [24l, 7-Chloro-6-demethyl-6-deoxy-9-[[3-(dimethylamino)-2,2-dimethylpropyl]amino]-8-azatetracycline Trihydrochloride], the “MIC range H. influenzae” value in data set [2] was 0.25−2 μg/mL. In addition, the “MIC range E. coli” value in data set [9] was 0.5−8 μg/mL. Besides, the “fold lower clearance than the other three compounds” value in data set [4] (Sprague-Dawley, rat, in vivo) is recorded as 5 fold. Moreover, in [4], the Clobs is 3.37 mL/min/kg and the Vzobs worked out at 1.256 L/kg. In data set [5], the “MIC range S. aureus” value is recorded as 0.063−4 μg/mL. Besides, in data set [6], the “MIC range S. pneumoniae” value is recorded as ≤0.016−0.063 μg/mL.

These data come from publication PMC3103189 (Journal of Medicinal Chemistry, 2011).
